Measurements taken from ChEMBL document CHEMBL4350961, “Discovery of Pyrrolo[3,2- d]pyrimidin-4-one Derivatives as a New Class of Potent and Cell-Active Inhibitors of P300/CBP-Associated Factor Bromodomain” (J Med Chem, 2019).
Active and inactive are the calls of the source. The rule behind the calls is not given here.

What was measured:
[1] = biological target: Bromodomain adjacent to zinc finger domain protein 2B (Homo sapiens) (UniProt Q9UIF8); assay: Binding affinity to human partial length BAZ2B (S2054 to S2168 residues) expressed in bacterial expression system at 1 uM by BROMOscan assay
How it was run: (§1)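 BROMOscan bromodomain cross-screen run by an outside service, compound at 1 µM against 32 recombinant bromodomains. Binding given as percent of control.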

[2] = biological target: Transcription initiation factor TFIID subunit 1 (Homo sapiens) (UniProt P21675); assay: Binding affinity to human partial length TAF1 bromodomain 2 (D1521 to D1656 residues) expressed in bacterial expression system at 1 uM by BROMOscan assay; how it was run: as §1
Chain of Transcription initiation factor TFIID subunit 1 (Homo sapiens) (P21675 whole entry, the tested form may be a part): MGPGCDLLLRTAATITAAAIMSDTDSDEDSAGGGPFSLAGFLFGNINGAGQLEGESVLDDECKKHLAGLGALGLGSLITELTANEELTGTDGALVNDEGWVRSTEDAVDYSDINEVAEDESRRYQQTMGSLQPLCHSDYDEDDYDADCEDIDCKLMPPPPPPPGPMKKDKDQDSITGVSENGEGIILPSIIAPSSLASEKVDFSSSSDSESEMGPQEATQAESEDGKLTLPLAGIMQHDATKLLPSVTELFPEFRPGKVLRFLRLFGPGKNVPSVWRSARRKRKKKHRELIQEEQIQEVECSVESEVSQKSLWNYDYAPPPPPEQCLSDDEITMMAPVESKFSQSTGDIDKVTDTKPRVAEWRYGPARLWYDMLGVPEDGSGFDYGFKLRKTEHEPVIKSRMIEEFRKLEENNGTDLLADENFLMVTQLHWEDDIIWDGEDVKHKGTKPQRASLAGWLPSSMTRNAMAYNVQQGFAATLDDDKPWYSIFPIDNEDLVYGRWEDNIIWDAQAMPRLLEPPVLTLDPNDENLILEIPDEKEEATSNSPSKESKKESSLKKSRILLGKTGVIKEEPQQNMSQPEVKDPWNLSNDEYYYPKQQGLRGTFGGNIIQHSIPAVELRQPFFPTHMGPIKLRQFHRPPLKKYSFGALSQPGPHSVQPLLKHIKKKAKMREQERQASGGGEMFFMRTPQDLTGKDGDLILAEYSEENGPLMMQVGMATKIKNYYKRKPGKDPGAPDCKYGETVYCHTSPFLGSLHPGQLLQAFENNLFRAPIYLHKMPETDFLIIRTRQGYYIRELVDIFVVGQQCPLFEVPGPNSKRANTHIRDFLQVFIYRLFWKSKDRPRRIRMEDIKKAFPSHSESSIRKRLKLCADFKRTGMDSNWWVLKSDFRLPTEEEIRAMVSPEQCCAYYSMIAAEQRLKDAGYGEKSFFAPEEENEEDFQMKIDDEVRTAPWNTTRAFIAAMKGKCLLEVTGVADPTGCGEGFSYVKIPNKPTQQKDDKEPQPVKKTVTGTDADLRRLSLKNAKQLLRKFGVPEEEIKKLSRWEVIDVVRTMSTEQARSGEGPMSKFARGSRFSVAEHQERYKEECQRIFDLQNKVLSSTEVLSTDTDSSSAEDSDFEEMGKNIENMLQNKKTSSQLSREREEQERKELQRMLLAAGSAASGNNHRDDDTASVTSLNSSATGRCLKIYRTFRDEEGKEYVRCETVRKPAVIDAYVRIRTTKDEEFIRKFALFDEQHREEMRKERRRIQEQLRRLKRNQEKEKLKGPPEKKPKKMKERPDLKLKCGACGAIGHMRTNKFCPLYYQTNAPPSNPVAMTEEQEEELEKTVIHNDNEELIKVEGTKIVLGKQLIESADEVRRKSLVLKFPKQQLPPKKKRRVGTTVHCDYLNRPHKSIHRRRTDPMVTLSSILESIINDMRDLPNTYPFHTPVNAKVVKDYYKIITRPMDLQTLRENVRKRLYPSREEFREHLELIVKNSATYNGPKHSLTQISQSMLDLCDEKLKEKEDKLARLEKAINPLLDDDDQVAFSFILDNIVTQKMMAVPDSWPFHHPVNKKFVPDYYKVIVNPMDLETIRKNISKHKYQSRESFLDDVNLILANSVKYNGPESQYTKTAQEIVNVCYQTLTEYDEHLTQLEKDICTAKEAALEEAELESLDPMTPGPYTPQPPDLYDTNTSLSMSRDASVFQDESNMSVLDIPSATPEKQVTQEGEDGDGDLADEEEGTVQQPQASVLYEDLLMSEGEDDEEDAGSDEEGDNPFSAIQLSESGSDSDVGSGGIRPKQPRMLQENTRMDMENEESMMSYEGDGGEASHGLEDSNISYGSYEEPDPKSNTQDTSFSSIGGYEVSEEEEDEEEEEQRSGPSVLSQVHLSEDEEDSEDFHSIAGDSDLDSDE

[3] = Clearance in human liver microsomes at 1 uM in presence of NADPH by LC-MS analysis; format: ADME, Microsome; details: read-out: CLH
How it was run: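 Compound at 1 μM with 0.5 mg/mL human liver microsomes and 1 mM NADPH; sampled at 0, 5, 15, 30 and 45 min, stopped with acetonitrile, then centrifuged.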

[4] = test system: Tyrosine-protein kinase Blk (Homo sapiens), P51451 [UNDEFINED MUTATION]; assay: Inhibition of full-length recombinant human BLK M287V mutant at 10 uM using poly(Glu, Tyr) 4:1 as substrate measured after 40 mins in presence of [gamma33P]ATP by scintillation counting method
How it was run: (§2)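 Kinase panel of 422 kinases screened by Eurofins KinaseProfiler at a single test-compound concentration of 10 µM.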

[5] = biological target: Calcium/calmodulin-dependent protein kinase type II subunit alpha (Homo sapiens) (UniProt Q9UQM7); assay: Inhibition of recombinant full-length human CaMK2alpha at 10 uM using calmodulin as substrate measured after 40 mins in presence of [gamma33P]ATP by scintillation counting method
[6] = biological target: Cyclin-dependent kinase 5/CDK5 activator 1 (Homo sapiens) (UniProt Q00535+Q15078); assay: Inhibition of recombinant full-length human CDK5/p35 at 10 uM using histone H1 as substrate measured after 40 mins in presence of [gamma33P]ATP by scintillation counting method; format: protein-complex assay
[7] = biological target: Cyclin-dependent kinase-like 4 (Homo sapiens) (UniProt Q5MAI5); assay: Inhibition of human CDKL4 at 10 uM by radiometric method; how it was run: as §2
[8] = biological target: Dual specificity protein kinase CLK2 (Homo sapiens) (UniProt P49760); assay: Inhibition of recombinant human CLK2 (138 to end residues) at 10 uM using YRRAAVPPSPSLSRHSSPHQS(p)EDEEE as substrate measured after 40 mins in presence of [gamma33P]ATP by scintillation counting method
[9] = biological target: Mitogen-activated protein kinase 8 (Homo sapiens) (UniProt P45983); assay: Inhibition of recombinant full-length human JNK1alpha1 at 10 uM using ATF2 as substrate measured after 40 mins in presence of [gamma33P]ATP by scintillation counting method
[10] = biological target: Vascular endothelial growth factor receptor 2 (Homo sapiens) (UniProt P35968); assay: Inhibition of recombinant human KDR (790 to end residues) at 10 uM using myelin basic protein substrate measured after 40 mins in presence of [gamma33P]ATP by scintillation counting method
[11] = biological target: LIM domain kinase 2 (Homo sapiens) (UniProt P53671); assay: Inhibition of recombinant human LIMK2 at 10 uM by radiometric method
[12] = biological target: Leukocyte tyrosine kinase receptor (Homo sapiens) (UniProt P29376); assay: Inhibition of recombinant human LTK (450 to end residues) at 10 uM using GEEPLYWSFPAKKK as substrate measured after 40 mins in presence of [gamma33P]ATP by scintillation counting method
[13] = biological target: MAP/microtubule affinity-regulating kinase 3 (Homo sapiens) (UniProt P27448); assay: Inhibition of recombinant full-length human MARK3 at 10 uM using KKKVSRSGLYRSPSMPENLNRPR as substrate measured after 40 mins in presence of [gamma33P]ATP by scintillation counting method
Chain of MAP/microtubule affinity-regulating kinase 3 (Homo sapiens) (P27448 whole entry, looked up, the tested form may be a part): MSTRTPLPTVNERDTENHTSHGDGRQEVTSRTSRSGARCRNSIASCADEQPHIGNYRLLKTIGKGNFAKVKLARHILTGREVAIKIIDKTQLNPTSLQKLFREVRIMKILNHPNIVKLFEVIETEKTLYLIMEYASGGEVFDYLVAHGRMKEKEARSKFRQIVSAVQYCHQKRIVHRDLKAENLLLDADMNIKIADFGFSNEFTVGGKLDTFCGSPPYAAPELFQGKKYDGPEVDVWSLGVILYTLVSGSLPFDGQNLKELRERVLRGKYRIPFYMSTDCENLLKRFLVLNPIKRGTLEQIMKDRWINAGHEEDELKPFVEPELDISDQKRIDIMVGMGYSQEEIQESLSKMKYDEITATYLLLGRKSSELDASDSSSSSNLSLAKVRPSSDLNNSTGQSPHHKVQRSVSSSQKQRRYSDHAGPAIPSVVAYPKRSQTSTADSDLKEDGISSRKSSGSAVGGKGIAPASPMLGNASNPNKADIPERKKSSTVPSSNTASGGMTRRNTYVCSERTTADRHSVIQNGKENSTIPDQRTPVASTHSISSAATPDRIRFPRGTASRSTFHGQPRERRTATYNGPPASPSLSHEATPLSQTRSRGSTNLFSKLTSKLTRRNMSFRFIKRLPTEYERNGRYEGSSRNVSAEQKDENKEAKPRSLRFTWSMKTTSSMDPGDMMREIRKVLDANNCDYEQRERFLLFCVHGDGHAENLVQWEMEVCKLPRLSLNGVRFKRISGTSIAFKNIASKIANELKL

[14] = biological target: Serine/threonine-protein kinase MRCK beta (Homo sapiens) (UniProt Q9Y5S2); assay: Inhibition of recombinant human MRCKbeta (1 to 473 residues) at 10 uM using KKRNRTLTV as substrate measured after 40 mins in presence of [gamma33P]ATP by scintillation counting method
Chain of Serine/threonine-protein kinase MRCK beta (Homo sapiens) (Q9Y5S2 whole entry, the tested form may be a part): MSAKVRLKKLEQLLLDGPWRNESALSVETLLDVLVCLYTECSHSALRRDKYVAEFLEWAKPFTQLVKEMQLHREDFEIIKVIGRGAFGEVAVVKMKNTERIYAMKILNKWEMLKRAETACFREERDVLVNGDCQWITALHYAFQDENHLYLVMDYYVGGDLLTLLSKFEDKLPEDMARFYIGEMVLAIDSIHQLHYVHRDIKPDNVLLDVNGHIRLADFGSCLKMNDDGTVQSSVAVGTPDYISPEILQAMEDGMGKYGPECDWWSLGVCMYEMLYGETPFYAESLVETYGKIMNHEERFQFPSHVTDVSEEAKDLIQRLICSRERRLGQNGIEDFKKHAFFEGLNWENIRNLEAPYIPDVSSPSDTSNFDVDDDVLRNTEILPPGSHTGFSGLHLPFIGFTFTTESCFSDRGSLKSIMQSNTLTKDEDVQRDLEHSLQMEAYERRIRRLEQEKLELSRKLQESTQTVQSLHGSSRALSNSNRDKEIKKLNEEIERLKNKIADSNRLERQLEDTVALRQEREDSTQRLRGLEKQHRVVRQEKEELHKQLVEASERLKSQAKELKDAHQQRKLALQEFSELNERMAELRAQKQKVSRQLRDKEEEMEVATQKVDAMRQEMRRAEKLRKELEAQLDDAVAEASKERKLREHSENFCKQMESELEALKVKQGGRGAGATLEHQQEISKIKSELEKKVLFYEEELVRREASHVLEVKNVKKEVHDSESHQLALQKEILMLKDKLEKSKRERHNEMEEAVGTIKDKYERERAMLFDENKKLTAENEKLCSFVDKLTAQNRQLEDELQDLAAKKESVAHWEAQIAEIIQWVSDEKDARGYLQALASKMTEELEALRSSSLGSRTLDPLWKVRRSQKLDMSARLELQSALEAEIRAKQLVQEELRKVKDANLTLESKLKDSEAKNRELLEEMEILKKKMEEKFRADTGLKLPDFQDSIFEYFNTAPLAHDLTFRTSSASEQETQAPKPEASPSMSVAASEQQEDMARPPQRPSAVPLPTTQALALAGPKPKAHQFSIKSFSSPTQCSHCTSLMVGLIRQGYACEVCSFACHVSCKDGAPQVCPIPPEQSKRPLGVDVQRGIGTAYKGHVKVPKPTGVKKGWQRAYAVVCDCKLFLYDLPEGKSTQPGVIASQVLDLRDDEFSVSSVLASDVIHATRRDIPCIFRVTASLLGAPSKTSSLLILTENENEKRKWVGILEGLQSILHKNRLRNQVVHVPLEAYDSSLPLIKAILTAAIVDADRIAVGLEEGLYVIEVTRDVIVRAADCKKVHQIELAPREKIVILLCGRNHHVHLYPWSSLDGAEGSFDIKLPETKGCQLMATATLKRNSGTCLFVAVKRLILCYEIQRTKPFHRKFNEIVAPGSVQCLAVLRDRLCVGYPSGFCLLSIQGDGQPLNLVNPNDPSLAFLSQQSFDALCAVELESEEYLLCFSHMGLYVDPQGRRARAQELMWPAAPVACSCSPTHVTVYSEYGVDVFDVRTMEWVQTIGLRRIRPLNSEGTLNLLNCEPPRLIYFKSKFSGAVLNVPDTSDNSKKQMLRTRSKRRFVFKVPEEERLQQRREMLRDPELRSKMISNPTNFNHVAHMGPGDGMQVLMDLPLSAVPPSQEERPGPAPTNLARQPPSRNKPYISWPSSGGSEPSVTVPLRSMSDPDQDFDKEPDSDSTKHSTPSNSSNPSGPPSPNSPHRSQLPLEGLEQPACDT

[15] = biological target: Ribosomal protein S6 kinase alpha-5 (Homo sapiens) (UniProt O75582); assay: Inhibition of recombinant human MSK1 (2 to end residues) at 10 uM using GRPRTSSFAEGKK as substrate measured after 40 mins in presence of [gamma33P]ATP by scintillation counting method
[16] = biological target: Serine/threonine-protein kinase Nek2 (Homo sapiens) (UniProt P51955); assay: Inhibition of recombinant full-length human NEK2 at 10 uM using myelin basic protein as substrate measured after 40 mins in presence of [gamma33P]ATP by scintillation counting method
[17] = biological target: Serine/threonine-protein kinase NLK (Homo sapiens) (UniProt Q9UBE8); assay: Inhibition of recombinant human NLK (121 to end residues) at 10 uM using myelin basic protein as substrate measured after 40 mins in presence of [gamma33P]ATP by scintillation counting method
Chain of Serine/threonine-protein kinase NLK (Homo sapiens) (Q9UBE8 whole entry): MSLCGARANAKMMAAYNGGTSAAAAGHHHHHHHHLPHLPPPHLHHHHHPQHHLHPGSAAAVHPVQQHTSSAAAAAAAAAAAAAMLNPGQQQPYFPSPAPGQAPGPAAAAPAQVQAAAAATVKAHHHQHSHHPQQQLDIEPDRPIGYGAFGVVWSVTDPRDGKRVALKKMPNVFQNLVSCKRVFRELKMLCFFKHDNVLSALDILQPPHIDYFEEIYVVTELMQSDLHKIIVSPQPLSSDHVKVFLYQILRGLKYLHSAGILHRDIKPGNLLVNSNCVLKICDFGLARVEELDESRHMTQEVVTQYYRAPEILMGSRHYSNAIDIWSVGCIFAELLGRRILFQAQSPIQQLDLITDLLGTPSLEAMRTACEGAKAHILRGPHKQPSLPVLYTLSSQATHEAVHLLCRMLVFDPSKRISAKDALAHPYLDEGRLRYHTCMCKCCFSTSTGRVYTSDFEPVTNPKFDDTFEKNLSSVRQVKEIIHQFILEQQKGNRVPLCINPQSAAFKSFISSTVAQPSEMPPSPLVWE

[18] = biological target: Serine/threonine-protein kinase PAK 1 (Homo sapiens) (UniProt Q13153); assay: Inhibition of recombinant human PAK1 (150 to end residues) at 10 uM using RRRLSFAEPG as substrate measured after 40 mins in presence of [gamma33P]ATP by scintillation counting method
[19] = biological target: Serine/threonine-protein kinase PAK 4 (Homo sapiens) (UniProt O96013); assay: Inhibition of recombinant human PAK4 (295 to end residues) at 10 uM using myelin basic protein as substrate measured after 40 mins in presence of [gamma33P]ATP by scintillation counting method
[20] = biological target: Mitogen-activated protein kinase 12 (Homo sapiens) (UniProt P53778); assay: Inhibition of recombinant full-length human SAPK3 at 10 uM using myelin basic protein as substrate measured after 40 mins in presence of [gamma33P]ATP by scintillation counting method
[21] = biological target: Serine/threonine-protein kinase 16 (Homo sapiens) (UniProt O75716); assay: Inhibition of human STK16 at 10 uM by radiometric method; how it was run: as §2
[22] = biological target: Wee1-like protein kinase (Homo sapiens) (UniProt P30291); assay: Inhibition of human Wee1 (214 to end residues) using LSNLYHQGKFLQTFCGSPLYRRR as substrate measured after 40 mins in presence of [gamma33P]ATP by scintillation counting method
[23] = biological target: Tyrosine-protein kinase Yes (Homo sapiens) (UniProt P07947); assay: Inhibition of recombinant full-length human Yes at 10 uM using poly(Glu, Tyr) 4:1 as substrate measured after 40 mins in presence of [gamma33P]ATP by scintillation counting method
[24] = organism: Mus musculus; assay: Inhibition of recombinant full-length mouse PI3K p110beta/p85beta R123L mutant at 10 uM using phosphatidylinositol-4, 5-bisphosphate as substrate measured after 40 mins by HTRF assay
[25] = biological target: Serine/threonine-protein kinase 33 (Homo sapiens) (UniProt Q9BYT3); assay: Inhibition of recombinant full-length human STK33 at 10 uM using myelin basic protein as substrate measured after 40 mins in presence of [gamma33P]ATP by scintillation counting method

With CN1C[C@H](Nc2nc3cc[nH]c3c(=O)n2C)C[C@H](c2ccc3c(c2)OCCO3)C1 the Activity [1] was “Active”, the Activity [2] was “inactive” and the CLint scaled at 1 µM [3] was 45 mL/min/kg. For the same molecule, the inhibition [4] was “inactive”, the inhibition [5] was “inactive” and the inhibition [6] was “inactive”. For the same molecule, the inhibition [7] was “inactive”, the inhibition [8] was “inactive” and the inhibition [9] was “inactive”. For the same molecule, the inhibition [10] was “inactive”, the inhibition [11] was “inactive” and the inhibition [12] was “inactive”. The inhibition [13] was “inactive”, the inhibition [14] was “inactive” and the inhibition [15] was “inactive”. The inhibition [16] was “inactive”, the inhibition [17] was “inactive” and the inhibition [18] was “inactive”. For the same molecule, the inhibition [19] was “inactive”, the inhibition [20] was “inactive” and the inhibition [21] was “inactive”. The inhibition [22] was “inactive”, the inhibition [23] was “inactive” and the inhibition [24] was “inactive”. For the same molecule, the inhibition [25] was “inactive”.
